Assay results taken from ChEMBL document CHEMBL1147747, “HIV integrase inhibitors with nucleobase scaffolds: discovery of a highly potent anti-HIV agent” (J Med Chem, 2006).
Each block holds one compound with its values, some of them ahead of it. Active and inactive are the calls of the source. The rule behind the calls is not given here.

What was measured:
HeLa [1] = experiment: Anti HIV activity against HIV1 NL4-3 in HeLa-CD4-LTR-beta-gal cells in MAGI-X4 assay; assay type: functional, cell-based
In short: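 MAGI-X4 assay in HeLa-CD4-LTR-β-gal cells infected with HIV-1 NL4-3. Detects blocks in replication up to and including Tat transactivation of the LTR. Triplicate determinations over serial ½log10 dilutions (six to nine concentrations). AZT served as positive control.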

[2] = Therapeutic index (TI=CC50/IC50) in HIV1 TEKI at 1 uM; assay type: cell-based; settings: PBMC infected with HIV-1 TEKI; read-out: Ratio CC50/IC50
In short: (§1)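 Therapeutic index was calculated as CC50/IC50 from the PBMC assay, using HIV-1 NL4-3 or HIV-1 TEKI. Cell viability gave CC50, and antiviral readout gave IC50. Triplicate serial ½log10 dilutions were used, with a high test concentration of 200 μM or 1 μM.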

PBMC [3] = experiment: Antiviral activity against HIV1 TEKI replication in PBMC at 1 uM; assay type: functional, cell-based; settings: Homo sapiens
In short: (§2)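 PBMC cell-based microtiter anti-HIV assay against clinical isolate HIV-1 TEKI (NSI phenotype) or HIV-1 NL4-3 (SI phenotype). Test materials were run in triplicate as serial ½log10 dilutions, six to nine concentrations, from a stated high concentration (200 μM or 1 μM). IC50 and IC90 were determined, with cell viability measured in parallel. AZT was the MOI-sensitive positive control.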

[4] = Therapeutic index (TI=CC50/IC50) in HIV1 NL4-3 at uM; assay type: cell-based; settings: PBMC infected with HIV-1 NL4-3; read-out: Ratio CC50/IC50; in short: as §1
PBMC [5] = experiment: Antiviral activity against HIV1 NL4-3 replication in PBMC at 1 uM; assay type: functional, cell-based; settings: Homo sapiens, NL4-3, PBMC; in short: as §2
in vitro [6] = settings: PBMC infected with HIV-1 NL4-3
in vitro [7] = settings: PBMC infected with HIV-1 TEKI
[8] = target: T1, Human immunodeficiency virus type 1 integrase (Human immunodeficiency virus 1, UniProt Q7ZJM1); experiment: Inhibition of 3' processing step of wt HIV1 integrase
[9] = target: T1, Human immunodeficiency virus type 1 integrase; experiment: Inhibition of strand transfer step of wt HIV1 integrase
PBMC [10] = experiment: Antiviral activity against HIV1 TEKI replication in PBMC at 200 uM; assay type: functional, cell-based; settings: Homo sapiens; in short: as §2
PBMC [11] = experiment: Antiviral activity against HIV1 NL4-3 replication in PBMC at 200 uM; assay type: functional, cell-based; settings: Homo sapiens, NL4-3, PBMC; in short: as §2
HeLa [12] = experiment: Cytotoxicity against HeLa-CD4-LTR-beta-gal cells at 200 uM; assay type: functional, cell-based; settings: Homo sapiens
In short: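 Cytotoxicity was measured in HeLa-CD4-LTR-β-gal cells within the MAGI-X4 assay. Up to 200 μM was tested, in triplicate, as serial ½log10 dilutions.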

T1 sequence (Q7ZJM1 whole entry): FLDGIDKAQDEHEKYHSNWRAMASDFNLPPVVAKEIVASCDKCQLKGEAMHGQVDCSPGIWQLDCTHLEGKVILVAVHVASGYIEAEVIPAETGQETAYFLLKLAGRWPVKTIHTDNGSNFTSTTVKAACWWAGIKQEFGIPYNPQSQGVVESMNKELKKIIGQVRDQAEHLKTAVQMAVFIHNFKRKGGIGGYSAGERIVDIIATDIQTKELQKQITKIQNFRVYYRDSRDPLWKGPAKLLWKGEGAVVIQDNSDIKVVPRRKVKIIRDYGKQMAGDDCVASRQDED

Structure (SMILES): CC(C)(C)NC(=O)[C@@H]1C[C@@H]2CCCC[C@@H]2CN1C[C@@H](O)[C@H](Cc1ccccc1)NC(=O)[C@H](CC(N)=O)NC(=O)c1ccc2ccccc2n1
Activity (HeLa [1]): inactive

Structure (SMILES): Cc1cn([C@H]2C[C@H](N=[N+]=[N-])[C@@H](CO)O2)c(=O)[nH]c1=O [ZIDOVUDINE]
selectivity ratio [2]: > 7140
CC50 (PBMC [3]): > 1000 nM
IC50 (PBMC [3]): 0.14 nM
Activity (HeLa [1]): Active
selectivity ratio [4]: > 5560
CC50 (PBMC [5]): > 1000 nM
IC50 (PBMC [5]): 0.18 nM

Structure (SMILES): O=C(O)C(=O)/C=C(\O)c1cn(Cc2ccccc2)c(=O)n(Cc2ccccc2)c1=O
selectivity ratio at 200 µM (in vitro [6]): > 10000
selectivity ratio at 200 µM (in vitro [7]): > 4000
IC50 [8]: 3.7 µM
IC50 [9]: 200 nM
CC50 (PBMC [10]): > 200 µM
CC90 (PBMC [10]): > 200 µM
IC50 (PBMC [10]): 50 nM
IC90 (PBMC [10]): 3.91 µM
CC50 (PBMC [11]): > 200 µM
CC90 (PBMC [11]): > 200 µM
IC50 (PBMC [11]): < 20 nM
IC90 (PBMC [11]): 1540 nM
Activity (HeLa [1]): Active
Activity (HeLa [12]): inactive

Structure (SMILES): O=C(O)C(=O)/C=C(\O)c1cn(Cc2ccccc2)c(=O)[nH]c1=O
IC50 [8]: 10 µM
IC50 [9]: 500 nM

IC50 [8]: 3.9 µM
IC50 [9]: < 700 nM
Structure (SMILES): O=C(O)C(=O)/C=C(\O)c1cn(Cc2ccc(F)cc2)c(=O)n(Cc2ccc(F)cc2)c1=O

Structure (SMILES): O=C(O)C(=O)/C=C(\O)c1cn(Cc2ccccc2F)c(=O)n(Cc2ccccc2F)c1=O
IC50 [8]: 4.1 µM
IC50 [9]: < 600 nM
